Laboratory results taken from paper PMC7935732 (Targeted Oncology, 2021).
Marks after values point to notes of the source that are not given here.

Tests used:
[1] = Plasma pharmacokinetics, LC-MS/MS, non-compartmental analysis; assay type: in vivo, human; details: for CL/F / RAUC (accumulation ratio for AUC0–12): abemaciclib, geometric mean (% CV); for half-life / Cmax / AUC(0-inf) / AUC(0-t) / Vd/F: human, plasma; for Cmax: Mean abemaciclib Cmax
Outline: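 Oral test compound, 150 or 200 mg. Plasma was sampled at 1–72 h after a single dose (Cycle 1 Day 1) and at 1–24 h after twice-daily dosing (Day 31), with doses held during sampling. Parent and two major active metabolites were measured by validated LC-MS/MS. Non-compartmental analysis; total active analytes summed. RAUC compares steady-state AUC0–12 with single-dose values. Descriptive statistics by dose.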

[2] = tested on: CDK 4; details: in vitro; cited from earlier work
[3] = tested on: Chinese patients with advanced and/or metastatic cancers; experiment: Safety and tolerability; assay type: in vivo, human
Outline: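 Safety set: all patients with ≥ 1 dose. Patient-reported AEs were collected during treatment; chemistry, hematology and urinalysis were done at protocol time points. Laboratory and non-laboratory AEs were graded by CTCAE v4.0 and summarized by cohort.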

[4] = tested on: patients with advanced solid tumors; details: given twice daily on a continuous schedule (every 12 h); mainly Caucasian patients; cited from earlier work

## CCN1CCN(Cc2ccc(Nc3ncc(F)c(-c4cc(F)c5nc(C)n(C(C)C)c5c4)n3)nc2)CC1 [abemaciclib]
[1]; single oral dose 150 mg (C1D1), N 12
  CL/F: 22.1 (63) L/h
[1]; single oral dose 200 mg (C1D1), N 13
  CL/F: 26.4 (74) L/h
[1]; steady state (C1D31) 150 mg every 12 h, n = 5
  RAUC (accumulation ratio for AUC0–12): 1.57 (106)^b
[1]; steady state (C1D31) 200 mg every 12 h, N 10
  RAUC (accumulation ratio for AUC0–12): 2.10 (69)
[1]; oral, 200 mg
  half-life: ~24 h
[1]; oral, 200 mg, after multiple doses of 150 or 200 mg
  Cmax: 260 to 320 ng/mL
[1]; oral, after a single dose
  Cmax: 200 ng/mL
[1]; po, 150 mg
  AUC(0-inf): 6790 ng·h/mL
  AUC(0-t): 1700 ng·h/mL
  Vd/F: 767 L
  half-life: 22.4 h
[1]; po, 200 mg
  AUC(0-inf): 7580 ng·h/mL
  AUC(0-t): 1740 ng·h/mL
  Vd/F: 955 L
  half-life: 22.8 h
[2]
  Greater potency against CDK 4 than against CDK 6: 14 times
[3]; 150 mg cohort
  Grade 5 TEAE of respiratory failure: ^aOne patient reported Grade 5 TEAE of respiratory failure in 150 mg cohort
  Patients who discontinued study treatment due to leukopenia: 1 patient
  Patients with dose reduction from 150 to 100 mg during Cycle 1: 5 patients
[3]; 150 mg every 12 h (n = 12)
  Alanine aminotransferase increased, TEAE any grade: 5 (41.7) n (%)
  Anemia, TEAE any grade: 7 (58.3) n (%)
  Bilirubin increased, TEAE any grade: 4 (33.3) n (%)
  Blood creatinine increased, TEAE any grade: 6 (50.0) n (%)
  Cough, TEAE any grade: 4 (33.3) n (%)
  Decreased appetite, TEAE any grade: 9 (75.0) n (%)
  Diarrhea, TEAE any grade: 9 (75.0) n (%)
  Leukopenia (white blood cell count decreased), TEAE any grade: 9 (75.0) n (%)
  Localized edema, TEAE any grade: 3 (25.0) n (%)
  Malaise, TEAE any grade: 7 (58.3) n (%)
  Nausea, TEAE any grade: 3 (25.0) n (%)
  Neutropenia (neutrophil count decreased), TEAE any grade: 10 (83.3) n (%)
  Patients with ≥ 1 TEAE (any grade): 12 (100.0) n (%)
  Thrombocytopenia (platelet count decreased), TEAE any grade: 6 (50.0) n (%)
  Vomiting, TEAE any grade: 4 (33.3) n (%)
[3]; 200 mg cohort
  Patients reporting SAE of pulmonary embolism: 3 patients
  Patients reporting SAE of urinary tract infection: 1 patient
  Patients with dose reduction from 200 to 150 mg during Cycle 1: 2 patients
[3]; 200 mg every 12 h (n = 13)
  Alanine aminotransferase increased, TEAE any grade: 2 (15.4) n (%)
  Anemia, TEAE any grade: 5 (38.5) n (%)
  Bilirubin increased, TEAE any grade: 1 (7.7) n (%)
  Blood creatinine increased, TEAE any grade: 8 (61.5) n (%)
  Cough, TEAE any grade: 4 (30.8) n (%)
  Decreased appetite, TEAE any grade: 6 (46.2) n (%)
  Diarrhea, TEAE any grade: 11 (84.6) n (%)
  Leukopenia (white blood cell count decreased), TEAE any grade: 7 (53.8) n (%)
  Localized edema, TEAE any grade: 2 (15.4) n (%)
  Malaise, TEAE any grade: 6 (46.2) n (%)
  Nausea, TEAE any grade: 6 (46.2) n (%)
  Neutropenia (neutrophil count decreased), TEAE any grade: 9 (69.2) n (%)
  Patients with ≥ 1 TEAE (any grade): 13 (100.0) n (%)
  Thrombocytopenia (platelet count decreased), TEAE any grade: 5 (38.5) n (%)
  Vomiting, TEAE any grade: 4 (30.8) n (%)
[3]; Grade 3, 150 mg (n = 12)
  Anemia TEAE: 2 (16.7) n (%)
  Blood bilirubin increased TEAE: 1 (8.3) n (%)
  Diarrhea TEAE: 1 (8.3) n (%)
  Embolism TEAE: 1 (8.3) n (%)
  Hyponatraemia TEAE: 2 (16.7) n (%)
  Leukopenia (white blood cell count decreased) TEAE: 0 n (%)
  Lung infection TEAE: 1 (8.3) n (%)
  Malaise TEAE: 1 (8.3) n (%)
  Muscular weakness TEAE: 1 (8.3) n (%)
  Neutropenia (neutrophil count decreased) TEAE: 5 (41.7) n (%)
  Patients with ≥ 1 TEAE of Grade ≥ 3: 8 (66.7) n (%)
  Thrombocytopenia (platelet count decreased) TEAE: 3 (25.0) n (%)
  Vomiting TEAE: 0 n (%)
[3]; Grade 3, 200 mg (n = 13)
  Anemia TEAE: 0 n (%)
  Blood bilirubin increased TEAE: 0 n (%)
  Diarrhea TEAE: 3 (23.1) n (%)
  Embolism TEAE: 0 n (%)
  Hyponatraemia TEAE: 0 n (%)
  Leukopenia (white blood cell count decreased) TEAE: 3 (23.1) n (%)
  Lung infection TEAE: 0 n (%)
  Malaise TEAE: 0 n (%)
  Muscular weakness TEAE: 0 n (%)
  Neutropenia (neutrophil count decreased) TEAE: 3 (23.1) n (%)
  Patients with ≥ 1 TEAE of Grade ≥ 3: 6 (46.2) n (%)
  Thrombocytopenia (platelet count decreased) TEAE: 2 (15.4) n (%)
  Vomiting TEAE: 0 n (%)
[3]; Grade 3, Total (n = 25)
  Anemia TEAE: 2 (8.0) n (%)
  Blood bilirubin increased TEAE: 1 (4.0) n (%)
  Diarrhea TEAE: 4 (16.0) n (%)
  Hyponatraemia TEAE: 2 (8.0) n (%)
  Leukopenia (white blood cell count decreased) TEAE: 3 (12.0) n (%)
  Lung infection TEAE: 1 (4.0) n (%)
  Malaise TEAE: 1 (4.0) n (%)
  Muscular weakness TEAE: 1 (4.0) n (%)
  Neutropenia (neutrophil count decreased) TEAE: 8 (32.0) n (%)
  Patients with ≥ 1 TEAE of Grade ≥ 3: 14 (56.0) n (%)
  Thrombocytopenia (platelet count decreased) TEAE: 5 (20.0) n (%)
  Vomiting TEAE: 0 n (%)
[3]; Grade 4, 150 mg (n = 12)
  Anemia TEAE: 0 n (%)
  Blood bilirubin increased TEAE: 0 n (%)
  Diarrhea TEAE: 0 n (%)
  Embolism TEAE: 0 n (%)
  Hyponatraemia TEAE: 0 n (%)
  Leukopenia (white blood cell count decreased) TEAE: 0 n (%)
  Lung infection TEAE: 0 n (%)
  Malaise TEAE: 0 n (%)
  Muscular weakness TEAE: 0 n (%)
  Neutropenia (neutrophil count decreased) TEAE: 0 n (%)
  Patients with ≥ 1 TEAE of Grade ≥ 3: 1 (8.3) n (%)
  Thrombocytopenia (platelet count decreased) TEAE: 1 (8.3) n (%)
  Vomiting TEAE: 1 (8.3) n (%)
[3]; Grade 4, 200 mg (n = 13)
  Anemia TEAE: 0 n (%)
  Blood bilirubin increased TEAE: 0 n (%)
  Diarrhea TEAE: 0 n (%)
  Embolism TEAE: 3 (23.1) n (%)
  Hyponatraemia TEAE: 0 n (%)
  Leukopenia (white blood cell count decreased) TEAE: 0 n (%)
  Lung infection TEAE: 0 n (%)
  Malaise TEAE: 0 n (%)
  Muscular weakness TEAE: 0 n (%)
  Neutropenia (neutrophil count decreased) TEAE: 0 n (%)
  Patients with ≥ 1 TEAE of Grade ≥ 3: 3 (23.1) n (%)
  Thrombocytopenia (platelet count decreased) TEAE: 0 n (%)
  Vomiting TEAE: 0 n (%)
[3]; Grade 4, Total (n = 25)
  Anemia TEAE: 0 n (%)
  Blood bilirubin increased TEAE: 0 n (%)
  Diarrhea TEAE: 0 n (%)
  Hyponatraemia TEAE: 0 n (%)
  Leukopenia (white blood cell count decreased) TEAE: 0 n (%)
  Lung infection TEAE: 0 n (%)
  Malaise TEAE: 0 n (%)
  Muscular weakness TEAE: 0 n (%)
  Neutropenia (neutrophil count decreased) TEAE: 0 n (%)
  Patients with ≥ 1 TEAE of Grade ≥ 3: 4 (16.0) n (%)
  Thrombocytopenia (platelet count decreased) TEAE: 1 (4.0) n (%)
  Vomiting TEAE: 1 (4.0) n (%)
[3]; Total (n = 25)
  Alanine aminotransferase increased, TEAE any grade: 7 (28.0) n (%)
  Anemia, TEAE any grade: 12 (48.0) n (%)
  Bilirubin increased, TEAE any grade: 5 (20.0) n (%)
  Blood creatinine increased, TEAE any grade: 14 (56.0) n (%)
  Cough, TEAE any grade: 8 (32.0) n (%)
  Decreased appetite, TEAE any grade: 15 (60.0) n (%)
  Diarrhea, TEAE any grade: 20 (80.0) n (%)
  Leukopenia (white blood cell count decreased), TEAE any grade: 16 (64.0) n (%)
  Localized edema, TEAE any grade: 5 (20.0) n (%)
  Malaise, TEAE any grade: 13 (52.0) n (%)
  Nausea, TEAE any grade: 9 (36.0) n (%)
  Neutropenia (neutrophil count decreased), TEAE any grade: 19 (76.0) n (%)
  Patients with ≥ 1 TEAE (any grade): 25 (100.0) n (%)
  Thrombocytopenia (platelet count decreased), TEAE any grade: 11 (44.0) n (%)
  Vomiting, TEAE any grade: 8 (32.0) n (%)
[3]; all treated patients
  Discontinuation of study treatment due to diarrhea or neutropenia: No patient discontinued
  ECG data or vital signs findings: No clinically meaningful findings
  Febrile neutropenia: No febrile neutropenia was reported
[3]; all treated patients (n = 25)
  Diarrhea Grade 4 or 5: not reported
  Diarrhea of Grade 3: 4 patients
  Patients reporting at least one TEAE of any grade: 100%
  Patients who died on treatment due to AE (respiratory failure): 4.0%
  Patients who discontinued treatment due to AEs: 16%
  Patients with TEAE of Grade 4 in severity: 16.0%
  Thrombocytopenia TEAE of Grade ≥ 3: 24%
[3]; all treated patients (n = 25), all Grade 3
  Neutropenia TEAE of Grade ≥ 3: 32%
[3]; in total (n = 25)
  Patients reporting serious adverse events (SAEs): 24.0%
[3]; of the 20 patients experiencing diarrhea
  Patients with 3 or more episodes of diarrhea: 7 patients
[4]
  Maximum tolerated dose (MTD): 200 mg
